Test results published in paper PMC5890913 (Cancer research, 2017).

Experiments:
22RV1 xenograft = 22RV1 xenograft in castrated NSG mice; assay type: in vivo
[1] = system: AR recruitment to PSA enhancer ARE; test: ChIP: AR recruitment to the PSA enhancer ARE in LNCaP cells; assay type: cell-based; details: 10 μM pre-treatment 30 minutes, 0.1 nM R1881 2 hours
AR = details: no reference given; cited from earlier work
[2] = system: PSA and FKBP5 gene expression in LNCaP cells; test: AR-target gene expression; assay type: cell-based; details: 0.1 nM R1881, 24 hours
LNCaP cells = test: LNCaP cell proliferation; assay type: cell-based; details: 0.1 nM R1881, 6 days
[3] = molecular target: T1, progesterone receptor (PR) (Homo sapiens, UniProt P06401); test: PR transactivation in HEK-293 cells; assay type: cell-based; details: HEK-293, progesterone
T1 sequence (P06401 1-933): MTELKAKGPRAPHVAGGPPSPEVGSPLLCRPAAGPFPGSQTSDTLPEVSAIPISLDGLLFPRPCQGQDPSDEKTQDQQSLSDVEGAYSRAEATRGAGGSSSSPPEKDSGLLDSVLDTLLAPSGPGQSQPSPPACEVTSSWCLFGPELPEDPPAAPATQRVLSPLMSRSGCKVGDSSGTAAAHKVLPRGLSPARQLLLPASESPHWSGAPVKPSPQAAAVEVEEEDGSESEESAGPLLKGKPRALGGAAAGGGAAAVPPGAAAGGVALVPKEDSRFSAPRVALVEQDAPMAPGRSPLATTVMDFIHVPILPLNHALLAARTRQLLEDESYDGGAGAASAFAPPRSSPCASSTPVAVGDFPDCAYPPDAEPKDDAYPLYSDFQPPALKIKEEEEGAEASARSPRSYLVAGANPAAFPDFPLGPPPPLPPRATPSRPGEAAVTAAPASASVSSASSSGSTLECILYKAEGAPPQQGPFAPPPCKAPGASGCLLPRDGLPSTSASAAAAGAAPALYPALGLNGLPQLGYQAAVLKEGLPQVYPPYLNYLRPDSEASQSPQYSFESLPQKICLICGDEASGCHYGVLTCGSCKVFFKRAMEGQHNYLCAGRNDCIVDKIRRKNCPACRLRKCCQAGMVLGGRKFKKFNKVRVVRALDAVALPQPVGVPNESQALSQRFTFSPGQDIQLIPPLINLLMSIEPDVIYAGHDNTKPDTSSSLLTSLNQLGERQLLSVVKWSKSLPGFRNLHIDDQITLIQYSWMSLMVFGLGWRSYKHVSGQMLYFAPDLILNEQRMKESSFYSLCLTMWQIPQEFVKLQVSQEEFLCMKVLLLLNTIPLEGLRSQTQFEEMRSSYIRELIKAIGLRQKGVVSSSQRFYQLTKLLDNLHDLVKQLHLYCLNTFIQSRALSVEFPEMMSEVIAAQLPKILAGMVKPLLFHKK

[4] = system: F876L-AR in LNCaP-EnzR cells; test: PSA expression in enzalutamide-resistant LNCaP-EnzR cells; assay type: cell-based; details: F876L mutant, 0.1 nM R1881
AR-FL in AD1 cells = test: AR full length protein level by Western blot in AD1 cells; assay type: cell-based; details: 24 hours
Method in brief: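 AD1 cells expressing full-length AR were kept for 2 days in medium containing charcoal-stripped serum, then treated for 24 hours. Protein was extracted and Western blotted for AR using the N-terminal AR-N20 antibody, with actin as the loading control.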

[5] = system: FKBP5 expression in 22RV1 cells; test: AR-V7-dependent FKBP5 expression in 22RV1 cells; assay type: cell-based; details: 22RV1, charcoal stripped serum, 48 hours
[6] = system: Pr-3001 patient-derived xenograft; test: Patient-derived xenograft Pr-3001 in castrated NSG mice; assay type: in vivo; details: over the course of 14 days
Method in brief: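 The CRPC patient specimen was collected in RPMI with penicillin/streptomycin and fungizone, minced, digested with collagenase for 2 hours and washed in serum-free medium. It was implanted subcutaneously as 1 mm³ fragments in castrated NSG mice, n=8–10 per group. At 100–200 mm³, mice were randomized to vehicle or test compound, and tumor volume was measured thrice weekly.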

panel of kinases = test: Cross-reactivity with a panel of kinases; assay type: biochemical
PR in T47D cells = molecular target: T2, PR in T47D cells (Homo sapiens, UniProt P06401); test: PR protein level by Western blot in T47D cells; assay type: cell-based
T2 sequence (P06401 1-933): T1 sequence (P06401 1-933)
Method in brief: (§1)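 T47D breast cancer cells were plated in growth medium and treated with a range of test compound doses. PR, ER and actin levels were read by Western blot, with actin as the loading control.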

ER in T47D cells = ER in T47D cells (Homo sapiens, UniProt P03372); test: ER protein level by Western blot in T47D cells; assay type: cell-based
Method in brief: as §1

[7] = molecular target: T3, glucocorticoid receptor (GR) in PC-3 cells (Homo sapiens, UniProt P04150); test: GR protein level in transiently transfected PC-3 cells; assay type: cell-based; details: transient transfection
T3 sequence (P04150 1-777): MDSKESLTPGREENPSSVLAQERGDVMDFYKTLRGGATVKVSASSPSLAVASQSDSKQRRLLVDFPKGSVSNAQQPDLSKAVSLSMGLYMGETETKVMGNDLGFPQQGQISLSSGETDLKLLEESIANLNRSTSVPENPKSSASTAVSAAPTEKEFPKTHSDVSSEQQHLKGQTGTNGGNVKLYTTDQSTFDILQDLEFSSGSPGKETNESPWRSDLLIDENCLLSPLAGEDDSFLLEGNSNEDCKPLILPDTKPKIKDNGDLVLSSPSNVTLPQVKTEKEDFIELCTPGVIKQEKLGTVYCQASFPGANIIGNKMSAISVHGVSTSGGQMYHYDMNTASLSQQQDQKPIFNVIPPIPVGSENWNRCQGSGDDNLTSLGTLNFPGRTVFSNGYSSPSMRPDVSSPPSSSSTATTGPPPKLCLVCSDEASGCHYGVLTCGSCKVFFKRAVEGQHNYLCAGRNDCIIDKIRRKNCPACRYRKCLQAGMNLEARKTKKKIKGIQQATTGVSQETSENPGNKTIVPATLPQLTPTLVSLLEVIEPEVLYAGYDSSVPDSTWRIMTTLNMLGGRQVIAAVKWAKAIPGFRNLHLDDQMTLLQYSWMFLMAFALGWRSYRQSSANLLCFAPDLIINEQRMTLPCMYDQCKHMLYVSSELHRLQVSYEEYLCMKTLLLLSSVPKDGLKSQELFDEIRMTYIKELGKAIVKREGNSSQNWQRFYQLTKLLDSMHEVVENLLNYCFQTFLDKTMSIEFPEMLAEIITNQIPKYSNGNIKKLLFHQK

[8] = system: NDRG1 and MT2A pre-mRNAs in LNCaP cells; test: Early induction of NDRG1 and MT2A pre-mRNAs in LNCaP cells; assay type: cell-based; details: 10 μM, 0.1 nM R1881

Chain of ER in T47D cells (P03372 whole entry): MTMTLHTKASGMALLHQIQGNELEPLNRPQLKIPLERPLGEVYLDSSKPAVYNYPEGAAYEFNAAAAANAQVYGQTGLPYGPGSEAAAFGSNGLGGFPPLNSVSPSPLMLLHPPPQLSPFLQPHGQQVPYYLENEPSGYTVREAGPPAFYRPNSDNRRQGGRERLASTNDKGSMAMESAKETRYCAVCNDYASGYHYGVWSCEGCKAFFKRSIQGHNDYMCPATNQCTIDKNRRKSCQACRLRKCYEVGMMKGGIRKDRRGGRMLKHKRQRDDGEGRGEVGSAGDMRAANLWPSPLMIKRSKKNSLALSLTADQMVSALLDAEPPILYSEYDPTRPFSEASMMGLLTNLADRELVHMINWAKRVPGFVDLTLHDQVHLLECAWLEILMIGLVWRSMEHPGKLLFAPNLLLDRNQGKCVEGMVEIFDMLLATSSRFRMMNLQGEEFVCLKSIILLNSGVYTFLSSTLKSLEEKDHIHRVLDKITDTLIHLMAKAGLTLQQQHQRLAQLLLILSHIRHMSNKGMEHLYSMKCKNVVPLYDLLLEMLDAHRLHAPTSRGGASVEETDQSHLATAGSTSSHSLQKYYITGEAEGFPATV

CNC(=O)c1ccc(N2C(=S)N(c3ccc(C#N)c(C(F)(F)F)c3)C(=O)C2(C)C)cc1F [enzalutamide, reference compound]
effect on growth of 22RV1 tumors (22RV1 xenograft; 30 mg/kg/day s.c.): no effect | inhibition of AR recruitment to the ARE on the PSA enhancer [1]: inhibited

COc1ccc(/C=C/C(=O)/C=C(O)/C=C/c2ccc(OC)c(OC)c2)cc1OC [ASC-J9]
concentrations inducing AR degradation (AR): greater than 10 μM

C[C@@](O)(Cn1ccc2cc(F)ccc21)C(=O)Nc1ccc(C#N)c(C(F)(F)F)c1 [(R)-UT-155]
inhibition of R1881-induced FKBP5 expression [2]: at concentrations comparable to that observed with UT-155 | inhibition of LNCaP proliferation (LNCaP cells): inhibited the proliferation of LNCaP cells

C[C@](O)(Cn1ccc2cc(F)ccc21)C(=O)Nc1ccc(C#N)c(C(F)(F)F)c1 [UT-155]
inhibition of PR transactivation [3]: at concentration comparable to that of the AR | inhibition of PSA expression in LNCaP-EnzR [4]: inhibited the expression of PSA | effect on AR expression in AD1 cells (AR-FL in AD1 cells): reduces AR expression | inhibition of AR-V7-dependent FKBP5 expression [5]: inhibited | inhibition of 22RV1 xenograft growth (22RV1 xenograft; 100 mg/kg/day s.c.): 53% | inhibition of Pr-3001 growth [6]: 40–60% | inhibition of kinase activity (panel of kinases): no significant inhibition | effect on PR protein levels (PR in T47D cells): no effect | effect on ER protein levels (ER in T47D cells): no effect | effect on GR protein levels [7]: no effect on GR | inhibition of AR recruitment to the ARE on the PSA enhancer [1]: failed to inhibit | inhibition of R1881-dependent increase in NDRG1 and MT2A pre-mRNAs at 1 and 2 hours [8]: failed to inhibit
